The target in this assay is Scavenger receptor class B member 1 (Mus musculus) (UniProt Q61009). The experiment in a line: SR-BI C384S cholesterol efflux blockers – cell-based, ldlA CHO C384S mutant, [3H]cholesterol, powder samples, set 2, mechanism study for SR-BI HDL uptake inhibitor project, dose response (AID 624015). Particulars: [3H]cholesterol efflux to HDL. In a few lines: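 system = Cys384S SR-BI mutant ldlA CHO cells | medium = HEPES pH 7.4 buffered medium, FAF-BSA equilibrated | doses = 0.5% DMSO vehicle | times = 1 h compound pre-incubation, then 2 h HDL efflux, 37 °C | measured by = scintillation counting, medium and cell lysate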
Scavenger receptor class B member 1 (Mus musculus), sequence (Q61009 whole entry, looked up): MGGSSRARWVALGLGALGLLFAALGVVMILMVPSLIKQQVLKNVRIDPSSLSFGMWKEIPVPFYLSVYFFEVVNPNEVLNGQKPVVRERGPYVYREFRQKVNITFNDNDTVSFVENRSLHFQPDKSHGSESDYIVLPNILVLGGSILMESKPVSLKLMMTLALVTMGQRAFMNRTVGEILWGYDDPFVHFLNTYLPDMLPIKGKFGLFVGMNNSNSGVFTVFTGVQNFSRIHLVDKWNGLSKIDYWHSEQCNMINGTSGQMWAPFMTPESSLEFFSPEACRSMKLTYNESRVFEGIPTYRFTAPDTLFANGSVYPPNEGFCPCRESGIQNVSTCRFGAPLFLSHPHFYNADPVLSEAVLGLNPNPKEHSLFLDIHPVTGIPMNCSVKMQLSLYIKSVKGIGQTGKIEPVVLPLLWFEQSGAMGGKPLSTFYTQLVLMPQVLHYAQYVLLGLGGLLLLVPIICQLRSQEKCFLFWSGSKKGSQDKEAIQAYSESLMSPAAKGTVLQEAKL

The values that follow come from PubChem BioAssay AID624015 (Broad Institute, 2012).

The term AC50 denotes the midpoint of the concentration-response curve, whichever way the signal moves. On to `CC(C)NC(=O)Nc1ccc2c(c1)C(=O)N([C@H](C)CO)C[C@@H](C)[C@H](CN(C)S(=O)(=O)c1ccc(Cl)cc1)O2`, for which the concentration at half-maximal activity (AC50) is 250 nM.
